These results are taken from article PMC8817670 (Journal of medicinal chemistry, 2021).

Like-named read-outs stand apart in the source and are kept apart here.

One data set can be described thus: Measurement of logD. Type of data set: physicochemical. The note with it: for logD7.4: n-octanol / sodium phosphate buffer pH 7.4, RT, n = 6; for logD: n-octanol/sodium phosphate buffer, pH 7.4. A digest of the protocol:
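Shake-flask partition of each radiolabelled test compound between 1-octanol and sodium phosphate buffer (pH 7.4) at room temperature; logD taken from the distribution coefficient of radioactivity between the two phases.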

For data set [1], the target named is T1, human cerebellum TSPO, HAB genotype (Homo sapiens, UniProt P30536). Put plainly: [3H]PK11195 binding assay, human cerebellum homogenates, HAB genotype. The note with it: for lipE HAB: lipE = pKi – logD.
T1 sequence (P30536 whole entry): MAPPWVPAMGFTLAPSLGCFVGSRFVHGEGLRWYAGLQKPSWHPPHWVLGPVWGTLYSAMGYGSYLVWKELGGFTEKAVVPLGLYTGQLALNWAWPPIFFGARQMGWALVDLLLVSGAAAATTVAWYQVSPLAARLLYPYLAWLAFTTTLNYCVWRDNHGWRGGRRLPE
Data set [2] relates to human cerebellum TSPO, LAB genotype. Nature of the data set: [3H]PK11195 binding assay, human cerebellum homogenates, LAB genotype. The note with it: human cerebellum genotype sensitivity in vitro.
In data set [3] the target is T2, human cerebellum TSPO, LAB genotype (Homo sapiens, UniProt P30536). Described as above.
T2 sequence (P30536 2-169): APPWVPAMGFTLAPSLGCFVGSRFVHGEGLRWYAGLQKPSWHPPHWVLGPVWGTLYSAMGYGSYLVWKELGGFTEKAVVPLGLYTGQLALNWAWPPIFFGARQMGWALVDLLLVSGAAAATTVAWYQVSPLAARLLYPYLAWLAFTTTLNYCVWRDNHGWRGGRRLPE
Data set [4] concerns the target TSPO in human U87MG cells (Homo sapiens, UniProt P30536). Nature of the data set: [3H]PK11195 displacement binding, human U87MG cell membranes. To be noted: for lipE human U87MG: lipE = pKi – logD.
In data set [5] the target is T3, TSPO in rat kidney (Rattus norvegicus, UniProt P16257). Put plainly: [3H]PK11195 displacement binding, rat kidney membranes. The note with it: for lipE rat kidney: lipE = pKi – logD.
Data set [6] deals with human cerebellum TSPO, LAB genotype. To be noted: cited from earlier work.
Data set [7] has as its target T2, human cerebellum TSPO, LAB genotype. To be noted: read-out: LAB Ki; cited from earlier work.
Data set [8] deals with T1, human cerebellum TSPO, HAB genotype. The note with it: cited from earlier work.
Data set [9] has as its target T3, TSPO in rat kidney. To be noted: cited from earlier work.
For data set [10] the following is noted: cited from earlier work.
The target of another data set is TSPO in the mouse brain (Mus musculus, UniProt P50637). Put plainly: PET imaging of radioligands in mouse brain, baseline and PK11195 preblock. Type of data set: in vivo.
Where [11] appears, read: read-out: HAB Ki, human cerebellum, three HAB subjects, 1 h at 37 °C.
The mark [12] stands for this setting: read-out: LAB Ki, human cerebellum, three LAB subjects, 1 h at 37 °C.
The mark [13] stands for this setting: read-out: human U87MG Ki, [3H]PK11195 1 nM, 90 min at 0 °C, n = 3.
Where [14] appears, read: read-out: rat kidney Ki, [3H]PK11195 1 nM, 90 min at 0 °C, n = 3.
[15] abbreviates: lipE = pKi – logD, data from ref 27.

TSPO in human U87MG cells, sequence (P30536 whole entry): as the sequence (P30536 whole entry) above

Regarding `CC[C@@H](C)N(C)C(=O)c1nc(-c2ccccc2F)c2ccccc2n1` [3a, (R)-(N-sec-Butyl)-4-(2-fluorophenyl)-N-methylquinazoline-2-carboxamide], the logD7.4 in “Measurement of logD” amounted to 3.04 ± 0.03. Moreover, in [1], the “lipE HAB” value was determined as 5.01. For the same compound, the inhibitory constant (Ki) (commonly the equilibrium dissociation constant of an inhibitor or competing ligand from its target) in data set [1] (setting [11]) was 9 ± 9.5 nM; in [3] (setting [12]), 25 ± 11.6 nM; in [4] (setting [13]), 5.64 ± 0.66 nM; on TSPO in rat kidney [5] (setting [14]), 4.19 ± 0.35 nM. In data set [2], the “LAB to HAB Ki ratio” value is recorded as 2.78. The “lipE human U87MG” value in data set [4] is reported as 5.21. On TSPO in rat kidney [5], this compound came in with a lipE rat kidney of 5.34.

On to `CC[C@@H](C)N(C)C(=O)c1nc(-c2cccc(F)c2)c2ccccc2n1` [3b, (R)-(N-sec-Butyl)-4-(3-fluorophenyl)-N-methylquinazoline-2-carboxamide], for which, in “Measurement of logD”, the logD7.4 is listed as 3.09 ± 0.01. For the same compound, the “lipE HAB” value in data set [1] turned out to be 4.95. For the same compound, the inhibitory constant (Ki) in data set [1] (setting [11]) came to 9.1 ± 8.1 nM; in data set [3] (setting [12]), 24.9 ± 12.7 nM; in [4] (setting [13]) it was 5.09 ± 0.65 nM; on TSPO in rat kidney [5] (setting [14]), 5.17 ± 0.63 nM. Moreover, the “LAB to HAB Ki ratio” value in data set [2] was 2.74. Moreover, in [4], the “lipE human U87MG” value is listed as 5.20. On TSPO in rat kidney [5], this compound yielded a lipE rat kidney of 5.20.

`CC[C@@H](C)N(C)C(=O)c1nc(-c2ccc(F)cc2)c2ccccc2n1` [3c, (R)-(N-sec-Butyl)-4-(4-fluorophenyl)-N-methylquinazoline-2-carboxamide]: the logD7.4 in “Measurement of logD” is reported as 3.01 ± 0.02. Moreover, in [1], the “lipE HAB” value stood at 4.81. Moreover, the Ki in data set [1] (setting [11]) came to 15.3 ± 10.3 nM; in data set [3] (setting [12]) it was 44.5 ± 34.4 nM; in data set [4] (setting [13]) it was 7.03 ± 0.66 nM; at TSPO in rat kidney [5] (setting [14]), 7.41 ± 0.82 nM. In addition, the “LAB to HAB Ki ratio” value in data set [2] was found to be 2.91. The “lipE human U87MG” value in [4] worked out at 5.14. The lipE rat kidney at TSPO in rat kidney [5] is on record as 5.12.

On to `CC[C@@H](C)N(C)C(=O)c1nc(-c2ccccc2C(F)(F)F)c2ccccc2n1` [3d, (R)-N-(sec-Butyl)-N-methyl-4-(2-(trifluoromethyl)phenyl)-quinazoline-2-carboxamide], for which, in “Measurement of logD”, the logD (usually the decadic logarithm of the distribution of all forms, ionised or not, between an organic phase and buffer at a given pH) was 3.25 ± 0.03. Also, the Ki in data set [1] was 6.8 ± 8.1 nM; in data set [3], 37.1 ± 30.2 nM; in data set [4], 3.18 ± 0.17 nM; on TSPO in rat kidney [5] it was 3.74 ± 0.1 nM. Further, the “LAB to HAB Ki ratio” value in data set [2] worked out at 5.46. Further, in data set [4], the “lipE human U87MG” value came to 5.25. Further, on TSPO in rat kidney [5], the lipE rat kidney is given as 5.18.

Turning to `CC[C@@H](C)N(C)C(=O)c1nc(-c2cccc(C(F)(F)F)c2)c2ccccc2n1` [3e, (R)-N-(sec-Butyl)-N-methyl-4-(3-(trifluoromethyl)phenyl)-quinazoline-2-carboxamide], the logD in “Measurement of logD” is 3.71 ± 0.03. Further, in [1], the affinity, expressed as Ki, was 18.6 ± 15.7 nM and the “lipE HAB” value amounted to 4.02. The “LAB to HAB Ki ratio” value in data set [2] was found to be 1.98. In addition, in [3], the Ki is 36.9 ± 38.5 nM. Further, in data set [4], the inhibitory constant (Ki) turned out to be 1.19 ± 0.17 nM and the “lipE human U87MG” value is 5.21. On TSPO in rat kidney [5], this compound returned a Ki of 1.44 ± 0.21 nM and a lipE rat kidney of 5.14.

The compound `CC[C@@H](C)N(C)C(=O)c1nc(-c2ccc(C(F)(F)F)cc2)c2ccccc2n1` [3f, (R)-N-(sec-Butyl)-N-methyl-4-(4-(trifluoromethyl)phenyl)-quinazoline-2-carboxamide] came in with a logD in the data set “Measurement of logD” of 3.93 ± 0.01. Also, in [1], the Ki came out at 5 ± 3.9 nM and the “lipE HAB” value is listed as 4.37. In addition, the “LAB to HAB Ki ratio” value in [2] came out at 0.8. In [3], this compound had a Ki of 4 ± 5 nM. Also, in data set [4], the affinity, expressed as Ki, was 2.42 ± 0.66 nM and the “lipE human U87MG” value amounted to 4.69. On TSPO in rat kidney [5], this compound registered an inhibitory constant (Ki) of 4.39 ± 0.14 nM and a lipE rat kidney of 4.43.

Regarding `CC[C@@H](C)N(C)C(=O)c1nc(-c2ccccc2Cl)c2ccccc2n1` [ER176, (R)-N-(sec-butyl)-4-(2-chlorophenyl)-N-methylquina-zoline-2-carboxamide], the “LAB to HAB Ki ratio” value in [6] is reported as 1.28. The Ki was 1.89 nM in [7], 1.48 nM in data set [8] (read-out: HAB Ki) and 3.1 ± 0.3 nM on TSPO in rat kidney [9] (read-out: rat kidney Ki). Moreover, in data set [8] (setting [15]), the “lipE HAB” value was 5.28. Besides, the lipE rat kidney on TSPO in rat kidney [9] (setting [15]) is 4.96. For the same compound, the logD7.4 in [10] was 3.55 ± 0.02.

In “Measurement of logD”, `CCC(C)N(C)C(=O)c1cc2ccccc2c(-c2ccccc2Cl)n1` (stereo not shown) [PK11195, reference compound] came in with a logD7.4 of 3.97 ± 0.02.

As to `CC[C@@H](C)N([11CH3])C(=O)c1nc(-c2ccccc2Cl)c2ccccc2n1` [[^11C]ER176], the “blocking effect of PK11195 on brain uptake” value at TSPO in the mouse brain (PK11195 5 mg/kg i.v. preblock, baseline vs preblock, 80–100 min) is recorded as 72%. Besides, the “peak radioactivity uptake in the brain” value at TSPO in the mouse brain (mouse whole brain, baseline, i.v. injection) was “around 1.0 SUV”. The “estimated brain TSPO occupancy at baseline” value at TSPO in the mouse brain (occupancy by carrier, estimated from brain concentration and molar activity) was 2.6%.
